Laboratory results from ChEMBL document CHEMBL4406835, “Discovery of dual-acting opioid ligand and TRPV1 antagonists as novel therapeutic agents for pain” (Eur J Med Chem, 2019).
Calls of active or inactive are those of the source. No cut-off for these calls is given here.

Legend:
[1] = biological target: T1, Transient receptor potential cation channel subfamily V member 1 (Homo sapiens, UniProt Q8NER1); assay: Displacement of [3H]RTX from recombinant human TRPV1 expressed in CHO cells incubated for 60 mins by liquid scintillation counter; type: cell-based
T1 sequence (Q8NER1 whole entry): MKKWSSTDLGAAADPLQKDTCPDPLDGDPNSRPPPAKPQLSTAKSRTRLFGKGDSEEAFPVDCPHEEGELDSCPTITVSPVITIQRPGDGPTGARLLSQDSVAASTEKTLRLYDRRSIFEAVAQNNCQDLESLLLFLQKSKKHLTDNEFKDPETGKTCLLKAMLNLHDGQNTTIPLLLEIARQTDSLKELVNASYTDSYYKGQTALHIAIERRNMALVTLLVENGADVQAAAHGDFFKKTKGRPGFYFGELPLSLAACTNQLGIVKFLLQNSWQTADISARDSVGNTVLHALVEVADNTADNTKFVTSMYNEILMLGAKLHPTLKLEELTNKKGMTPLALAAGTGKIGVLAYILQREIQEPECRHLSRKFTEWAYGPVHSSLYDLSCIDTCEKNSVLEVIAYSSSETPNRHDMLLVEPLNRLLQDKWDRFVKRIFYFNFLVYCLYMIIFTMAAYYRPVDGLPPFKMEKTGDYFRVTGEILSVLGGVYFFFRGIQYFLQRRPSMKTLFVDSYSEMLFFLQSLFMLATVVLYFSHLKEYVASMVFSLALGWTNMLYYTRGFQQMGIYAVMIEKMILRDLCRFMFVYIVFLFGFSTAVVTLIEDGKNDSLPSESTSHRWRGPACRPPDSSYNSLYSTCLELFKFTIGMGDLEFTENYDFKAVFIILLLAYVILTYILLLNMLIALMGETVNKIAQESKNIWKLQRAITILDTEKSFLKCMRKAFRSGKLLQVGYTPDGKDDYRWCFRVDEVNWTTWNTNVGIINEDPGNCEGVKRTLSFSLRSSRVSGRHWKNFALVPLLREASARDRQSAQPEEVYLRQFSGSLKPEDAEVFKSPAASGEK
In short: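 Pellets from human TRPV1 CHO cells (Tet-Off, induced 48 h) in DPBS with Ca2+/Mg2+ and BSA 0.25 mg/mL. Incubated with [3H]RTX 100 pM and varied competitor, 60 min at 37 °C. Nonspecific binding defined with unlabelled RTX 100 nM. Chilled, glycoprotein added, membranes pelleted by centrifugation, scintillation counted. Ki from Hill equation fit. Mean of ≥3 experiments.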

[2] = biological target: T1, Transient receptor potential cation channel subfamily V member 1; assay: Agonist activity at recombinant human TRPV1 expressed in CHO cells assessed as increase in calcium uptake incubated for 5 mins in presence of 45Ca2+ and capsaicin by liquid scintillation counter; type: cell-based
Mu-type opioid receptor = Mu-type opioid receptor (Homo sapiens, UniProt P35372); assay: Displacement of [3H]-DAMGO from full length human MOR expressed in chem5 cells incubated for 60 mins by liquid scintillation counter; type: cell-based
Chain of Mu-type opioid receptor (P35372 whole entry): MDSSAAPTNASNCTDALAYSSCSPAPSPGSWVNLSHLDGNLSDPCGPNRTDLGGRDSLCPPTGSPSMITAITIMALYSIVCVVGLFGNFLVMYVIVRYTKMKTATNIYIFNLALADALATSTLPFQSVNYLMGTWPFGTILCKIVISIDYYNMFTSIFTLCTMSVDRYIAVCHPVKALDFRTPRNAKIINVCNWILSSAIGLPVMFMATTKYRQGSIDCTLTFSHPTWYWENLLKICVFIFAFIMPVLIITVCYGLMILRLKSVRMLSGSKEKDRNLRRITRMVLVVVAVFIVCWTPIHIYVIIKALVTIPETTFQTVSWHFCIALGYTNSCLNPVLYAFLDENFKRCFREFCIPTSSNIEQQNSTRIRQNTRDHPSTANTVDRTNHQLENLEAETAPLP

Mus musculus [3] = assay: Antinociceptive activity in ip dosed ICR mouse assessed as reduction in pain response of paw licking and biting pretreated for 30 mins followed by formalin treatment and measures after 0 to 5 mins by formalin test; type: functional
In short: (§1)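 Male ICR mice, 20-25 g, 6-8 per group. Compound i.p. 30 min before 20 μL of 2% formalin in 0.9% saline into dorsal right hindpaw. Licking and biting time summed per 5 min block over 30 min. Early phase 0-5 min, late phase 20-30 min. ED50 derived from dose-response.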

Mus musculus [4] = assay: Antinociceptive activity in ip dosed ICR mouse assessed as reduction in pain response of paw licking and biting pretreated for 30 mins followed by formalin treatment and measures after 20 to 30 mins by formalin test; type: functional; in short: as §1
Mus musculus [5] = assay: Antinociceptive activity in ICR mouse assessed as reduction of pain behaviour at 40 mg/kg, ip pretreated for 30 mins followed by formalin treatment and measured after 20 to 30 mins by formalin test; type: functional, organism-based
In short: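 Male ICR mice, 20-25 g, in groups of 6-8. Compound given i.p. 30 min before 20 μL of 2% formalin in 0.9% saline injected into the dorsal right hindpaw. Licking and biting time is summed in 5-min blocks over 30 min. Late phase is 20-30 min after injection.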

Mus musculus [6] = assay: Antinociceptive activity in ip dosed ICR mouse assessed as reduction in capsaicin-induced paw licking pretreated for 30 mins followed by capsaicin treatment and measured for 5 mins; type: functional, organism-based
In short: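 Male ICR mice, 20-25 g, in groups of 3-4. Compound or vehicle given i.p. 30 min before intraplantar capsaicin (3 μg/paw in 10 μl) into the right hind paw. Time spent licking the injected paw is recorded over 5 min. Results are given as mean ± SEM and compared with vehicle.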

Mus musculus [7] = assay: Antinociceptive activity in ICR mouse assessed as reduction in capsaicin-induced paw licking at 20 mg/kg, ip pretreated for 30 mins followed by capsaicin treatment and measured for 5 mins relative to control; type: functional
In short: (§2)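 Male ICR mice, 20-25 g, 3-4 per group. Pretreated i.p. with compound or vehicle 30 min before intraplantar capsaicin 3 μg/paw in 10 μL into right hind paw. Licking time recorded for 5 min and expressed as % inhibition versus vehicle. Mean ± SEM.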

Mus musculus [8] = assay: Antinociceptive activity in ICR mouse assessed as reduction in capsaicin-induced paw licking at 40 mg/kg, ip pretreated for 30 mins followed by capsaicin treatment and measured for 5 mins relative to control; type: functional; in short: as §2
Mus musculus [9] = assay: Antinociceptive activity in ICR mouse assessed as reduction in paw licking time at 30 mg/kg, ip pretreated for 30 mins followed by formalin treatment and measures after 0 to 5 mins by formalin test relative to control; type: functional
In short: (§3)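 Male ICR mice, 20-25 g. Compound i.p. 30 min before 20 μL of 2% formalin in 0.9% saline into dorsal right hindpaw. Licking time scored at 0-5 min (early) and 20-30 min (late) and expressed as % decrease versus vehicle. n = 3-4, mean ± SEM.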

Mus musculus [10] = assay: Antinociceptive activity in ICR mouse assessed as reduction in paw licking time at 30 mg/kg, ip pretreated for 30 mins followed by formalin treatment and measures after 20 to 30 mins by formalin test relative to control; type: functional; in short: as §3
Mus musculus [11] = assay: (§4) Antinociceptive activity in ICR mouse assessed as reduction in paw licking time at 30 mg/kg, ip pretreated with 10 mg/kg, ip mu opioid receptor antagonist, naloxone 15 mins prior to compound treatment and 30 mins later treated with formalin and measured after 0 to 5 mins by formalin test relative to control; type: functional
In short: (§5)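 Male ICR mice, 20-25 g, 3-4 per group. Naloxone 10 mg/kg i.p. given 15 min before test article or vehicle i.p. Formalin paw test 30 min later: 20 μL of 2% formalin into right hindpaw. Licking scored at 0-5 min and 20-30 min and compared with vehicle. Mean ± SEM.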

Mus musculus [12] = assay: as §4, with “after 20” for “after 0”, “to 30” for “to 5”; type: functional; in short: as §5
[13] = biological target: T1, Transient receptor potential cation channel subfamily V member 1; assay: Antagonist activity at recombinant human TRPV1 expressed in CHO cells assessed as as inhibition of capsaicin-induced calcium uptake incubated for 5 mins in presence of 45Ca2+ by liquid scintillation counter; type: cell-based
In short: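 CHO cells stably expressing human TRPV1 (Tet-Off) induced 48 h in tetracycline-free medium. Uptake run in DMEM with BSA 0.25 mg/mL and 45Ca2+ 37 kBq/mL, with capsaicin 30 nM plus increasing test concentrations, 5 min at 37 °C. Cells washed, lysed in RIPA, counted. Four wells per point, Hill fit. ID50 converted to Ki by Cheng-Prusoff. Mean of ≥3 experiments.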

Compound	Ki [1] [µM]	EC50 ([2]; cho)	Ki (Mu-type opioid receptor) [µM]	also measured
CN(C)C1(Cc2ccccc2)CCN(c2cc(C(F)(F)F)ccc2CNC(=O)Nc2cccc3ncccc23)CC1	0.0108	Not Active	0.029	Activity (Mus musculus [3]): Dose-dependent effect; ED50 (Mus musculus [3]): 23.9 mg/kg; Activity (Mus musculus [4]): Dose-dependent effect; ED50 (Mus musculus [4]): 10.5 mg/kg; inhibition (Mus musculus [5]): Active; inhibition (Mus musculus [6]): Dose-dependent effect; inhibition in vivo at 20 mg/kg (Mus musculus [7]): 64.8%; inhibition in vivo at 40 mg/kg (Mus musculus [8]): 89.6%; inhibition in vivo at 30 mg/kg (Mus musculus [9]): 52.5%; inhibition in vivo at 30 mg/kg (Mus musculus [10]): 90.2%; inhibition (INH) (Mus musculus [11]): 5.7%; inhibition (INH) (Mus musculus [12]): 47.9%
CC(C(=O)NCc1ccc(C(F)(F)F)cc1N1CCC(Cc2ccccc2)(N(C)C)CC1)c1ccc(NS(C)(=O)=O)c(F)c1 (configuration not stated)	0.00379	Not Active	0.428	–
CN(C)C1(Cc2ccccc2)CCN(c2cc(C(F)(F)F)ccc2CNC(=O)Nc2ccc(CNS(N)(=O)=O)c(F)c2)CC1	0.0153	Not Active	0.0724	–
CN(C)C1(Cc2ccccc2)CCN(c2cc(C(F)(F)F)ccc2CNC(=O)Nc2ccc3cnccc3c2)CC1	0.062	Not Active	0.017	–
CN(C)C1(Cc2ccccc2)CCN(c2cc(C(F)(F)F)ccc2CNC(=O)Nc2cccc3[nH]c(=O)ccc23)CC1	0.00167	Not Active	0.24	–
CC1CCN(c2nc(C(F)(F)F)ccc2CNC(=O)[C@@H](C)c2ccc(NS(C)(=O)=O)c(F)c2)CC1 (racemic)	0.0079	Not Active	–	–
CN(C)C1(Cc2ccccc2)CCN(c2cc(C(F)(F)F)ccc2CNC(=O)Nc2ccc(CO)c(F)c2)CC1	0.0279	Not Active	0.24	–
CN(C)C1(Cc2ccccc2)CCN(c2cc(C(F)(F)F)ccc2CNC(=O)Nc2cccc3cnccc23)CC1	0.00067	Not Active	0.507	–
CN(C)C1(Cc2ccccc2)CCN(c2cc(C(F)(F)F)ccc2CNC(=O)Nc2ccc3c(c2)OCC3)CC1	0.0414	Not Active	0.225	–
CN(C)C1(Cc2ccccc2)CCN(c2cc(C(F)(F)F)ccc2CNC(=O)Nc2ccc(CNS(C)(=O)=O)c(F)c2)CC1	0.0164	Not Active	0.322	–
CN(C)C1(Cc2ccccc2)CCN(c2cc(C(F)(F)F)ccc2CNC(=O)Nc2ccc3cccnc3c2)CC1	0.0141	Not Active	0.166	–
CN(C)C1(Cc2ccccc2)CCN(c2cc(C(F)(F)F)ccc2CNC(=O)Nc2ccc3ccncc3c2)CC1	0.00733	Not Active	0.177	–
CN(C)C1(Cc2ccccc2)CCN(c2cc(C(F)(F)F)ccc2CNC(=O)Nc2cccc3c(=O)[nH]ccc23)CC1	0.111	–	0.105	EC50 ([2]; read-out: EC50): 0.0437 µM; Ki [13]: Not Active
CN(C)C1(Cc2ccccc2)CCN(c2cc(C(F)(F)F)ccc2CNC(=O)Nc2cccc3c2CC(O)CC3)CC1 (configuration not stated)	0.00095	Not Active	0.261	–
CN(C)C1(Cc2ccccc2)CCN(c2cc(C(F)(F)F)ccc2CNC(=O)NCc2ccc(NS(C)(=O)=O)c(F)c2)CC1	0.266	Not Active	0.0762	–
CN(C)C1(Cc2ccccc2)CCN(c2cc(C(F)(F)F)ccc2CNC(=O)Nc2ccc(NS(C)(=O)=O)c(F)c2)CC1	1.16	Not Active	0.368	inhibition [13]: Active
CN(C)C1(Cc2ccccc2)CCN(c2cc(C(F)(F)F)ccc2CNC(=O)Nc2cccc3ccncc23)CC1	0.0123	Not Active	0.205	–
CN(C)C1(Cc2ccccc2)CCN(c2cc(C(F)(F)F)ccc2CNC(=O)Nc2cccc3ccc(O)cc23)CC1	0.00046	Not Active	0.137	–
